In assay [1] the test system is Plasmodium falciparum. Kind of assay: Antiplasmodial activity against Plasmodium falciparum W2 after 48 hrs. In kind it is functional, organism-based. The conditions noted are these: W2, 48 h. The method, boiled down: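 W2 P. falciparum grown in human erythrocytes, 2% hematocrit, RPMI with 10% human serum or 0.5% AlbuMAX II; sorbitol-synchronized. Serial dilutions from DMSO stocks added at ring stage for 48 h, medium and drug renewed at 24 h. Cells fixed in 1% formaldehyde, stained with YOYO-1, parasitemia counted by flow cytometry; IC50 from percent parasitemia versus untreated controls.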

Assay [2] can be described thus: Inhibition of Plasmodium falciparum falcipain-2 expressed in Escherichia coli. The method, boiled down:
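Recombinant E. coli-expressed, refolded enzyme at 0.25 nM in 100 mM sodium acetate pH 5.5, 500 μM CHAPS, 10 mM DTT, DMSO ≤1%. Substrate H-D-Val-Leu-Arg-AFC at 30 μM final. Inhibitor dilutions mixed with substrate, enzyme added last; fluorescence followed 1 h at room temperature. IC50 from percent activity versus concentration.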

A short description of assay [3]: Inhibition of Plasmodium falciparum falcipain-3 expressed in Escherichia coli. Put shortly:
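Refolded recombinant enzyme from E. coli, 2 nM, in 100 mM sodium acetate pH 5.5 with 500 μM CHAPS and 10 mM DTT, DMSO up to 1%. H-D-Val-Leu-Arg-AFC at 150 μM final. Reaction started by enzyme addition; fluorescence monitored 1 h at room temperature. IC50 derived from percent activity plotted against inhibitor concentration.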

Molecules are shown by their SMILES. Some results are limits rather than exact numbers.

Turning to `CC(C)CN(NC(=O)c1ccc(OCCN2CCOCC2)cc1)c1nc(C#N)ncc1Cl`, the IC50 (commonly the concentration needed to halve the response being measured) in assay [1] amounted to 870 nM; in assay [2] it was 2 nM; in assay [3], 90 nM.
Take `CC(C)CN(NC(=O)c1cc2cc(OCCN3CCNCC3)ccc2o1)c1nc(C#N)ncc1Cl`: the IC50 in assay [1] came to 76 nM; in assay [2], 1 nM; in assay [3], 107 nM.
On to `CN1CCN(Cc2ccc(C(=O)NN(CCC(C)(C)C)c3nc(C#N)ncc3Br)cc2)CC1`, for which the IC50 was determined as 1500 nM in assay [1], 3 nM in assay [2] and 39 nM in assay [3].
`C[C@@H]1CCC[C@H]1N(NC(=O)c1ccc(CN2CCN(C)CC2)cc1)c1nc(C#N)ncc1Br`: the 50% inhibitory concentration (IC50) in assay [1] was determined as 5 nM; in assay [2] it was 0.2 nM; in assay [3] it was 3 nM.
As for `CN1CCN(Cc2ccc(C(=O)NN(CCc3ccccc3)c3nc(C#N)ncc3Br)cc2)CC1`, the IC50 in assay [1] worked out at 2180 nM; in assay [2], 23 nM; in assay [3], 105 nM.
With `CN1CCN(Cc2ccc(C(=O)NN(CC(C)(C)C)c3nc(C#N)ncc3Br)cc2)CC1`, the IC50 turned out to be 409 nM in assay [1], 19 nM in assay [2] and 158 nM in assay [3].
Regarding `CCC(C)CN(NC(=O)c1ccc(CN2CCN(C)CC2)cc1)c1nc(C#N)ncc1Br` (configuration not stated), the IC50 in assay [1] amounted to 24 nM; in assay [2], 0.9 nM; in assay [3] it was 35 nM.
With `CN1CCN(Cc2ccc(C(=O)NN(Cc3ccccc3)c3nc(C#N)ncc3Br)cc2)CC1`, the IC50 was found to be 2370 nM in assay [1], 5 nM in assay [2] and 335 nM in assay [3].
With `CC(C)CN(NC(=O)c1ccc(N2CCOCC2)nc1)c1nc(C#N)ncc1Br`, the figures for the 50% inhibitory concentration (IC50) in assay [1], in assay [2] and in assay [3] were 1530 nM, 0.2 nM and 53 nM, respectively.
As for `CC(C)CN(NC(=O)c1ccc(CN2CCN(C)CC2)o1)c1nc(C#N)ncc1Br`, the IC50 in assay [1] worked out at 21 nM; in assay [2], 0.7 nM; in assay [3], 12 nM.
The like results for `CCCN1CCN(c2ccc(C(=O)NN(CC(C)C)c3nc(C#N)ncc3Br)cc2)CC1` were, in that order, 25 nM, less than 0.5 nM and 32 nM.
As to `CC(C)CN(NC(=O)c1ccc(-c2cccc(CN3CCN(C)CC3)c2)nc1)c1nc(C#N)ncc1Br`, the values for the concentration for half-maximal inhibition (IC50) in assay [1], in assay [2] and in assay [3] were 22 nM, 0.2 nM and 38 nM, respectively.
Turning to `CCCC(CCC)CN(NC(=O)c1ccc(CN2CCN(C)CC2)cc1)c1nc(C#N)ncc1Br`, the IC50 in assay [1] is 1200 nM; in assay [2], 81 nM; in assay [3] it was 802 nM.
The like results for `CN1CCN(Cc2ccc(C(=O)NN(c3nc(C#N)ncc3Br)C3CCCCC3)cc2)CC1` were, in that order, 27 nM, 0.5 nM and 6 nM.
In the case of `CN1CCN(Cc2ccc(C(=O)NN(Cc3ccoc3)c3nc(C#N)ncc3Br)cc2)CC1`, the results for the 50% inhibitory concentration (IC50) in assay [1], in assay [2] and in assay [3] were 333 nM, 2 nM and 133 nM, respectively.
Regarding `CCC(CC)CN(NC(=O)c1ccc(CN2CCN(C)CC2)cc1)c1nc(C#N)ncc1Br`, the IC50 in assay [1] amounted to 194 nM; in assay [2], 2 nM; in assay [3] it was 44 nM.
The like results for `CN1CCN(Cc2ccc(C(=O)NN(CC3CCC3)c3nc(C#N)ncc3Br)cc2)CC1` were, in that order, 438 nM, 3 nM and 111 nM.
`CC(C)CN(NC(=O)c1ccc(-c2ccc(CN3CCN(C)CC3)cc2)nc1)c1nc(C#N)ncc1Br`: the IC50 in assay [1] is 16 nM; in assay [2], less than 0.5 nM; in assay [3], 26 nM.
As to `CC(C)CN(NC(=O)C(C)(C)c1ccc(OCCN2CCOCC2)cc1)c1nc(C#N)ncc1Cl`, the IC50 was 806 nM in assay [1], 4 nM in assay [2] and 18 nM in assay [3].
In the case of `C[C@H]1CCC[C@H]1N(NC(=O)c1ccc(CN2CCN(C)CC2)cc1)c1nc(C#N)ncc1Br` (relative stereo), the figures for the IC50 in assay [1], in assay [2] and in assay [3] were 82 nM, 2 nM and 41 nM, respectively.
The corresponding values for `CC(C)CN(c1nc(C#N)ncc1Br)N(CCCN1CCN(C)CC1)C(=O)c1ccc(F)cc1` are 346 nM, 9 nM and 105 nM.
For the molecule `CC(C)CN(NC(=O)Cc1ccc(OCCN2CCOCC2)cc1)c1nc(C#N)ncc1Br`, the values for the IC50 in assay [1], in assay [2] and in assay [3] were 65 nM, 0.7 nM and 5 nM, respectively.
Turning to `CC(C)CN(NC(=O)c1ccc(N2CCN(C)CC2)cc1)c1nc(C#N)ncc1Br`, the IC50 in assay [1] is 33 nM; in assay [2] it was less than 0.2 nM; in assay [3], 32 nM.
As to `CN1CCN(Cc2ccc(C(=O)NN(CC3CCCC3)c3nc(C#N)ncc3Br)cc2)CC1`, the IC50 in assay [1] stood at 33 nM; in assay [2], 0.5 nM; in assay [3], 6 nM.
Turning to `CC(C)CN(NC(=O)c1cc2cc(CN3CCN(C)CC3)ccc2o1)c1nc(C#N)ncc1Br`, the results for the concentration for half-maximal inhibition (IC50) in assay [1], in assay [2] and in assay [3] were 30 nM, less than 0.5 nM and 29 nM, respectively.
For `CC(C)CN(NC(=O)Cc1ccc(CN2CCN(C)CC2)cc1)c1nc(C#N)ncc1Br`, the concentration for half-maximal inhibition (IC50) in assay [1] was 28 nM; in assay [2], 0.8 nM; in assay [3], 5 nM.
For the molecule `CN1CCN(Cc2ccc(C(=O)NN(c3nc(C#N)ncc3Br)C3CCCC3)cc2)CC1`, the IC50 in assay [1] is 24 nM; in assay [2] it was less than 0.5 nM; in assay [3], 11 nM.
The like results for `CC(C)CN(NC(=O)c1ccc(CN2CCN(C)CC2)s1)c1nc(C#N)ncc1Br` were, in that order, 10 nM, 0.2 nM and 12 nM.
As to `CN1CCN(Cc2ccc(C(=O)NN(CC3CC=CC3)c3nc(C#N)ncc3Br)cc2)CC1`, the IC50 in assay [1] is 98 nM; in assay [2] it was 0.7 nM; in assay [3] it was 16 nM.
As for `CC(C)CN(NC(=O)c1cncc(-c2ccc(CN3CCN(C)CC3)cc2)c1)c1nc(C#N)ncc1Br`, the 50% inhibitory concentration (IC50) in assay [1] is 1 nM; in assay [2], less than 0.5 nM; in assay [3] it was less than 3 nM.
With `CC(=O)NC1CCC(N(NC(=O)c2ccc(CN3CCN(C)CC3)cc2)c2nc(C#N)ncc2Br)CC1` (configuration not stated), the 50% inhibitory concentration (IC50) in assay [1] is 1310 nM; in assay [2], 8 nM; in assay [3], 88 nM.
With `CC(C)CN(NC(=O)c1ccc(-n2ccnc2)cc1)c1nc(C#N)ncc1Br`, the concentration for half-maximal inhibition (IC50) stood at 9 nM in assay [2] and 239 nM in assay [3].
Turning to `Cc1c(-c2ccccc2Cl)noc1C(=O)NN(CC(C)C)c1nc(C#N)ncc1Cl`, the values for the concentration for half-maximal inhibition (IC50) in assay [2] and in assay [3] were 100 nM and 571 nM, respectively.
The like results for `CC(C)CN(NC(=O)c1cncc(-c2ccccc2)c1)c1nc(C#N)ncc1Cl` were, in that order, 0.8 nM and 26 nM.
Take `CC(C)CN(NC(=O)C(N)c1ccccc1)c1nc(C#N)ncc1Br` (configuration not stated): the IC50 in assay [2] worked out at 7 nM; in assay [3] it was 34 nM.
Regarding `COc1cnc(C#N)nc1N(CC(C)C)NC(=O)OC(C)(C)C`, the half-maximal inhibitory concentration (IC50) is 79 nM in assay [2] and 2390 nM in assay [3].
Consider `CC(C)CN(NC(=O)c1ccc2ccccc2c1)c1nc(C#N)ncc1Br`, for which the values for the half-maximal inhibitory concentration (IC50) in assay [2] and in assay [3] were 65 nM and 645 nM, respectively.
Consider `CC(C)CN(NC(=O)c1cc2ccccc2o1)c1nc(C#N)ncc1Br`, for which the results for the half-maximal inhibitory concentration (IC50) in assay [2] and in assay [3] were 65 nM and 563 nM, respectively.
The corresponding values for `COc1ccc(-c2cc(C(=O)NN(CC(C)C)c3nc(C#N)ncc3Br)no2)cc1` are 4 nM and 692 nM.
Consider `CC(C)CN(NC(=O)OC(C)(C)C)c1ncc(C#N)c(Cl)n1`, for which the IC50 in assay [2] worked out at 64 nM; in assay [3], 990 nM.
For `CC(C)CN(NC(=O)c1cc2ccccc2cn1)c1nc(C#N)ncc1Cl`, the results for the IC50 in assay [2] and in assay [3] were 7 nM and 333 nM, respectively.
In the case of `CC(C)CN(NC(=O)OC(C)(C)C)c1nc(C#N)ncc1NCc1ccccc1`, the IC50 in assay [2] came out at 616 nM; in assay [3], 2070 nM.
On to `CC(C)CN(NC(=O)c1ccc2[nH]cnc2c1)c1nc(C#N)ncc1Cl`, for which the IC50 came out at 0.5 nM in assay [2] and 93 nM in assay [3].
The corresponding values for `CC(C)CN(NC(=O)c1cc(-c2ccccc2)ncn1)c1nc(C#N)ncc1Cl` are 1 nM and 30 nM.
Turning to `CC(C)CN(NC(=O)c1ccc(-c2ccccc2)nc1)c1nc(C#N)ncc1Br`, the IC50 in assay [2] amounted to 3 nM; in assay [3], 104 nM.
The corresponding values for `CC(C)CN(NC(=O)C1(c2ccc(Cl)cc2)CCC1)c1nc(C#N)ncc1Br` are 12 nM and 216 nM.
In the case of `CC(C)(C)OC(=O)NN(c1nc(C#N)ncc1Br)C1CCN(C(=O)OCc2ccccc2)CC1`, the values for the IC50 in assay [2] and in assay [3] were 2 nM and 38 nM, respectively.
The corresponding values for `CC(C)CN(NC(=O)C1(c2ccc(Cl)cc2)CCCC1)c1nc(C#N)ncc1Br` are 12 nM and 184 nM.
As to `CC(C)(C)OC(=O)NN(CC1CCCCC1)c1nc(C#N)ncc1Br`, the results for the IC50 in assay [2] and in assay [3] were 24 nM and 146 nM, respectively.
The corresponding values for `CC(C)CN(NC(=O)c1ccc2[nH]nnc2c1)c1nc(C#N)ncc1Br` are 0.2 nM and 40 nM.
Turning to `CC(C)(C)OC(=O)NN(CC1CC=CCC1)c1nc(C#N)ncc1Br` (configuration not stated), the IC50 in assay [2] was determined as 2 nM; in assay [3], 41 nM.
In the case of `CC(C)CN(NC(=O)c1ccc(-c2ccccc2)cc1)c1nc(C#N)ncc1Br`, the half-inhibitory concentration (IC50) in assay [2] turned out to be 28 nM; in assay [3], 1460 nM.
In the case of `CC(C)CN(NC(=O)OC(C)(C)C)c1nc(C#N)ncc1C#Cc1ccc(C(F)(F)F)cc1`, the IC50 in assay [2] came to 102 nM; in assay [3], 5330 nM.

For the origin of these results see ChEMBL document CHEMBL1212900, “Falcipain inhibitors: optimization studies of the 2-pyrimidinecarbonitrile lead series” (J Med Chem, 2010).
